Values after ≈ are worked out from the molar mass of the structure shown.
How the values were obtained:
[1] = test system: Staphylococcus aureus; assay: Antimicrobial activity against oxacillin- and methicillin-resistant Staphylococcus aureus isolate Sa-OXA-R2 after 18 to 24 hrs by alamar blue assay; format: functional
Method in brief: (§1)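 Broth microdilution per NCCLS standard, Mueller-Hinton broth, 8-point twofold dilutions; exponentially growing cells at 5 10^5 cells/ml with compound, 18–24 h at 37 C; 20% Alamar blue added, fluorescence read; MIC90 taken as lowest concentration preventing at least 90% growth.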

[2] = test system: Bacillus subtilis; assay: Antimicrobial activity against Bacillus subtilis ATCC 23857 after 18 to 24 hrs by alamar blue assay; format: functional
Method in brief: (§2)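 Broth microdilution per NCCLS in Mueller-Hinton broth, 8-point twofold dilutions, 384-well format. Exponential-phase cells at 5 × 10^5 cells/ml incubated with compound 18–24 h at 37 °C, then 20% Alamar blue added and fluorescence read. MIC90 taken as the lowest concentration preventing at least 90% bacterial growth.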

[3] = test system: Escherichia coli; assay: Antimicrobial activity against Escherichia coli ATCC […] after 18 to 24 hrs by alamar blue assay; format: functional; conditions: Escherichia coli; read-out: MIC; method in brief: as §2
[4] = test system: Pseudomonas aeruginosa; assay: Antimicrobial activity against Pseudomonas aeruginosa ATCC 25619 after 18 to 24 hrs by alamar blue assay; format: functional; conditions: Pseudomonas aeruginosa, ATCC 25619; read-out: MIC; method in brief: as §2
[5] = test system: Acinetobacter baumannii; assay: Antimicrobial activity against Acinetobacter baumannii ATCC 49139 after 18 to 24 hrs by alamar blue assay; format: functional; conditions: Acinetobacter baumannii, ATCC 49139; read-out: MIC; method in brief: as §2
[6] = test system: Stenotrophomonas maltophilia; assay: Antimicrobial activity against Stenotrophomonas maltophilia ATCC 13637 after 18 to 24 hrs by alamar blue assay; format: functional; conditions: Stenotrophomonas maltophilia, ATCC 13637; read-out: MIC; method in brief: as §2
[7] = test system: Serratia marcescens; assay: Antimicrobial activity against Serratia marcescens ATCC 14756 after 18 to 24 hrs by alamar blue assay; format: functional; conditions: Serratia marcescens, ATCC 14756; read-out: MIC; method in brief: as §2
[8] = test system: Mycolicibacterium smegmatis; assay: Antimicrobial activity against Mycobacterium smegmatis BCRC 11565 after 18 to 24 hrs by alamar blue assay; format: functional; conditions: Mycolicibacterium smegmatis, BCRC 11565; read-out: MIC; method in brief: as §2
[9] = test system: Staphylococcus aureus; assay: Antimicrobial activity against methicillin-resistant Staphylococcus aureus isolate NTUH4722 after 18 to 24 hrs by alamar blue assay; format: functional; method in brief: as §1
[10] = test system: Staphylococcus aureus; assay: Antimicrobial activity against methicillin-resistant Staphylococcus aureus ATCC 33592 after 18 to 24 hrs by alamar blue assay; format: functional; conditions: Staphylococcus aureus, ATCC 33592; read-out: MIC; method in brief: as §1
[11] = test system: Staphylococcus aureus; assay: Antimicrobial activity against Staphylococcus aureus ATCC 29213 after 18 to 24 hrs by alamar blue assay

Compound | MIC [1] [µg/mL] | MIC [2] [µg/mL] | MIC [3] [µg/mL] | MIC [4] [µg/mL] | MIC [5] [µg/mL] | MIC [6] [µg/mL] | MIC [7] [µg/mL] | MIC [8] [µg/mL] | MIC [9] [µg/mL] | MIC [10] [µg/mL] | MIC [11] [µg/mL]
Cc1ccc(N2C(=O)c3ccc([N+](=O)[O-])c4c([N+](=O)[O-])ccc(c34)C2=O)cc1 | 2.5 (≈ 6.63 µM) | 4 (≈ 10.6 µM) | > 256 | > 256 | > 256 | > 256 | > 256 | 4 (≈ 10.6 µM) | 2.5 (≈ 6.63 µM) | 2.5 (≈ 6.63 µM) | 5 (≈ 13.3 µM)
O=C(Nc1nnc(-c2ccc(F)cc2)o1)c1ccc(Cl)s1 | 1.2 (≈ 3.71 µM) | 0.5 (≈ 1.54 µM) | > 256 | > 256 | > 256 | > 256 | > 256 | 0.5 (≈ 1.54 µM) | 1.2 (≈ 3.71 µM) | 1.2 (≈ 3.71 µM) | 1.2 (≈ 3.71 µM)
O=C(Nc1ccc2oc(-c3ccncc3)nc2c1)c1ccc([N+](=O)[O-])o1 | > 4 | 0.06 (≈ 0.171 µM) | 256 (≈ 731 µM) | 128 (≈ 365 µM) | 12 (≈ 34.3 µM) | 32 (≈ 91.4 µM) | 32 (≈ 91.4 µM) | 0.5 (≈ 1.43 µM) | 2 (≈ 5.71 µM) | 4 (≈ 11.4 µM) | 2 (≈ 5.71 µM)
O=C(Nc1nnc(-c2ccccc2Cl)o1)c1nc2ccccc2s1 | 32 (≈ 89.7 µM) | 0.5 (≈ 1.4 µM) | > 256 | > 256 | > 256 | > 256 | > 256 | 0.5 (≈ 1.4 µM) | 2 (≈ 5.61 µM) | 2 (≈ 5.61 µM) | 2 (≈ 5.61 µM)
O=C(Nc1nnc(-c2ccc(Cl)cc2)o1)c1cccc(Br)c1 | 2 (≈ 5.28 µM) | 0.5 (≈ 1.32 µM) | > 256 | > 256 | > 256 | > 256 | > 256 | 0.5 (≈ 1.32 µM) | 2 (≈ 5.28 µM) | 0.5 (≈ 1.32 µM) | 0.5 (≈ 1.32 µM)
O=C(Nc1cccc2c1C(=O)NC2=O)c1ccc([N+](=O)[O-])o1 | 2 (≈ 6.64 µM) | 0.06 (≈ 0.199 µM) | 256 (≈ 850 µM) | 128 (≈ 425 µM) | 12 (≈ 39.8 µM) | 32 (≈ 106 µM) | 32 (≈ 106 µM) | 0.5 (≈ 1.66 µM) | 2 (≈ 6.64 µM) | 1 (≈ 3.32 µM) | 4 (≈ 13.3 µM)
CCCc1cc(O)nc(N2NC(C)=CC2NC(=O)c2cccs2)n1 (stereo unspecified) | 1 (≈ 2.89 µM) | 0.25 (≈ 0.724 µM) | > 256 | > 256 | > 256 | > 256 | > 256 | 0.25 (≈ 0.724 µM) | 1 (≈ 2.89 µM) | 1 (≈ 2.89 µM) | 1 (≈ 2.89 µM)
Cc1c(CC(=O)N2CCC(C(=O)O)CC2)c(=O)oc2c(C)c3occ(-c4ccc(F)cc4)c3cc12 | 2.5 (≈ 5.24 µM) | > 64 | > 256 | > 256 | > 256 | > 256 | > 256 | 1 (≈ 2.09 µM) | 2.5 (≈ 5.24 µM) | 1.25 (≈ 2.62 µM) | 2.5 (≈ 5.24 µM)
Cc1c(CC(=O)N[C@@H](C)C(=O)O)c(=O)oc2c(C)c3occ(-c4ccc(Cl)cc4)c3cc12 | 1.25 (≈ 2.75 µM) | > 64 | > 256 | > 256 | > 256 | > 256 | > 256 | 1 (≈ 2.2 µM) | 0.3 (≈ 0.661 µM) | 1.25 (≈ 2.75 µM) | 0.3 (≈ 0.661 µM)
Cc1c(CC(=O)N[C@@H](CCCNC(N)=O)C(=O)O)c(=O)oc2c(C)c3occ(-c4ccc(Cl)cc4)c3cc12 | 2.5 (≈ 4.63 µM) | > 64 | > 256 | > 256 | > 256 | > 256 | > 256 | 1 (≈ 1.85 µM) | 2.5 (≈ 4.63 µM) | 2.5 (≈ 4.63 µM) | 1.25 (≈ 2.31 µM)
Cc1ccc(-c2nnc(NC(=O)c3nc4ccccc4s3)o2)c(C)c1 | 0.25 (≈ 0.713 µM) | 0.5 (≈ 1.43 µM) | > 256 | > 256 | > 256 | > 256 | > 256 | 0.5 (≈ 1.43 µM) | 0.25 (≈ 0.713 µM) | 0.5 (≈ 1.43 µM) | 0.5 (≈ 1.43 µM)
COc1ccccc1N1C(=O)c2cc([N+](=O)[O-])cc3cc([N+](=O)[O-])cc(c23)C1=O | 0.3 (≈ 0.763 µM) | 4 (≈ 10.2 µM) | > 256 | > 256 | > 256 | > 256 | > 256 | 4 (≈ 10.2 µM) | 2.5 (≈ 6.36 µM) | 2.5 (≈ 6.36 µM) | 1.25 (≈ 3.18 µM)
Cc1c(CC(=O)N2CCC(C(=O)O)(c3ccccc3)CC2)c(=O)oc2c(C)c3occ(-c4ccc(Cl)cc4)c3cc12 | 2.5 (≈ 4.39 µM) | > 64 | > 256 | > 256 | > 256 | > 256 | > 256 | 1 (≈ 1.75 µM) | 2.5 (≈ 4.39 µM) | 2.5 (≈ 4.39 µM) | 2.5 (≈ 4.39 µM)
CCN1C(=O)/C(=C/c2ccc([N+](=O)[O-])o2)SC1=S | 0.25 (≈ 0.879 µM) | < 0.03 | 16 (≈ 56.3 µM) | 2 (≈ 7.03 µM) | > 256 | > 256 | > 256 | 1 (≈ 3.52 µM) | 0.125 (≈ 0.44 µM) | 0.5 (≈ 1.76 µM) | 0.5 (≈ 1.76 µM)
O=C(Nc1cccc(-c2nc3ncccc3o2)c1)c1ccc([N+](=O)[O-])o1 | 2 (≈ 5.71 µM) | 0.06 (≈ 0.171 µM) | 256 (≈ 731 µM) | 128 (≈ 365 µM) | 12 (≈ 34.3 µM) | 32 (≈ 91.4 µM) | 32 (≈ 91.4 µM) | 0.5 (≈ 1.43 µM) | 2 (≈ 5.71 µM) | 4 (≈ 11.4 µM) | 4 (≈ 11.4 µM)
Cc1c(CC(=O)NCCC(=O)O)c(=O)oc2c(C)c3occ(-c4ccc(Cl)cc4)c3cc12 | 2.5 (≈ 5.51 µM) | > 64 | > 256 | > 256 | > 256 | > 256 | > 256 | 1 (≈ 2.2 µM) | 2.5 (≈ 5.51 µM) | 1.25 (≈ 2.75 µM) | 2.5 (≈ 5.51 µM)
Cc1ccccc1NS(=O)(=O)c1ccc2c(c1)NC(=O)C(C)S2 (stereo unspecified) | 1.2 (≈ 3.44 µM) | < 0.03 | > 256 | > 256 | > 256 | > 256 | > 256 | > 64 | 1.2 (≈ 3.44 µM) | 1.2 (≈ 3.44 µM) | 1.2 (≈ 3.44 µM)
CCCc1cc(O)nc(N2NC(C)=CC2NC(=O)c2ccccc2Cl)n1 (stereo unspecified) | 2 (≈ 5.35 µM) | 0.25 (≈ 0.669 µM) | > 256 | > 256 | > 256 | > 256 | > 256 | 0.25 (≈ 0.669 µM) | 1 (≈ 2.67 µM) | 0.5 (≈ 1.34 µM) | 1 (≈ 2.67 µM)
O=C1c2cccc3c([N+](=O)[O-])ccc(c23)C(=O)N1Cc1cccnc1 | 8 (≈ 24 µM) | 4 (≈ 12 µM) | > 256 | > 256 | > 256 | > 256 | > 256 | 4 (≈ 12 µM) | 8 (≈ 24 µM) | 2 (≈ 6 µM) | 8 (≈ 24 µM)
CC1=CC(NC(=O)C(C)Oc2ccccc2)N(c2nc(C)c(C)c(O)n2)N1 (stereo unspecified) | 1 (≈ 2.71 µM) | 0.25 (≈ 0.677 µM) | > 256 | > 256 | > 256 | > 256 | > 256 | 0.25 (≈ 0.677 µM) | 1 (≈ 2.71 µM) | 0.25 (≈ 0.677 µM) | 1 (≈ 2.71 µM)
O=C(Nc1ccc(Cl)c(S(=O)(=O)Nc2cccc(Cl)c2)c1)c1ccc([N+](=O)[O-])o1 | 1.5 (≈ 3.29 µM) | 0.06 (≈ 0.132 µM) | 256 (≈ 561 µM) | 128 (≈ 281 µM) | 12 (≈ 26.3 µM) | 32 (≈ 70.1 µM) | 32 (≈ 70.1 µM) | 0.5 (≈ 1.1 µM) | 1.5 (≈ 3.29 µM) | 1.5 (≈ 3.29 µM) | 1.5 (≈ 3.29 µM)
